Laboratory results from ChEMBL document CHEMBL4257580, “Tanshinone-IIA-Based Analogues of Imidazole Alkaloid Act as Potent Inhibitors To Block Breast Cancer Invasion and Metastasis in Vivo” (J Med Chem, 2018).
Calls of active or inactive are those of the source. The calls are words filed in the database; no cut-off is given here.

Experiments:
[1] = test system: MDA-MB-231; test: Antimetastasis activity in human MDA-MB-231 cells assessed as changes in cell morphology at 5 to 10 uM after 24 hrs by based laser confocal microscopy
[2] = test system: MDA-MB-231; test: Antiangiogenesis activity in human MDA-MB-231 cells xenografted in fil1:EGFP transgenic zebrafish sub-intestinal vessels assessed as slowing of the sprout of angiogenesis at 5 uM measured every 24 hrs by fluorescence microscopy; format: functional, cell-based
Method in brief: (§1)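 Tg(fli1:EGFP) embryos at 48 hpf injected with 10–50 nL of DiI-labelled cells (~10^7 cells/mL in serum-free DMEM) into the perivitelline space near the subintestinal vessels. Ten embryos per well kept in 2 mL aquaculture water with 0 or 5 μM for 96 h. Imaged every 24 h by fluorescence microscopy; tumour area and trunk/tail fluorescence quantified, n=10/group, three experiments.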

[3] = test system: MDA-MB-231; test: Induction of apoptosis in human MDA-MB-231 cells assessed as late apoptotic cells at 15 uM after 72 hrs by annexin-V/propidium iodide double staining based flow cytometry (reference value: 0.12%); format: functional
[4] = test system: MDA-MB-231; test: Cell cycle arrest in human MDA-MB-231 cells assessed as accumulation at S phase at 10 uM after 72 hrs by propidium iodide staining based flow cytometry (reference value: 42.60%); format: functional
[5] = test system: MDA-MB-231; test: Induction of apoptosis in human MDA-MB-231 cells assessed as late apoptotic cells at 5 uM after 72 hrs by annexin-V/propidium iodide double staining based flow cytometry (reference value: 0.12%); format: functional
[6] = test system: MDA-MB-231; test: Induction of apoptosis in human MDA-MB-231 cells assessed as early apoptotic cells at 10 uM after 72 hrs by annexin-V/propidium iodide double staining based flow cytometry (reference value: 0.02%); format: functional
[7] = species: Danio rerio; test: Ecotoxicity in fil1:EGFP transgenic zebrafish embryo up to 50 uM after 96 hrs by microscopic analysis; format: organism-based; details: in vivo
[8] = test system: MDA-MB-231; test: Induction of morphological changes in human MDA-MB-231 cells assessed as unevening of cell membrane surface with large and numerous particles at 5 to 20 uM after 72 hrs; format: functional, cell-based
[9] = test system: MDA-MB-231; test: Induction of morphological changes in human MDA-MB-231 cells assessed as roughening of cell membrane surface with large and numerous particles at 5 to 20 uM after 72 hrs; format: functional, cell-based
[10] = test system: MDA-MB-231; test: Cell cycle arrest in human MDA-MB-231 cells assessed as accumulation at G2 phase at 5 uM after 72 hrs by propidium iodide staining based flow cytometry (reference value: 8%); format: functional
[11] = test system: MDA-MB-231; test: Antimetastasis activity in human MDA-MB-231 cells assessed reduction in number of paxillins at 5 to 10 uM after 24 hrs by immunofluorescence based assay
[12] = test system: MDA-MB-231; test: Antiproliferative activity against human MDA-MB-231 cells after 72 hrs by MTT assay; format: functional, cell-based
Method in brief: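 MDA-MB-231 cells grown in DMEM with 10% FBS and penicillin/streptomycin at 37 °C under 5% CO2. Seeded at 5×10^3 cells/well for 24 h, then exposed to compound across a concentration range for 72 h. MTT (5 mg/mL in PBS) added for 5 h, formazan dissolved in DMSO, absorbance read at 570 nm. Three repeats.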

[13] = test system: MDA-MB-231; test: Antiinvasive activity against human MDA-MB-231 cells assessed as reduction in number of black holes at 6 uM after 24 hrs by FITC-gelatin based confocal microscopy; format: functional, cell-based
Method in brief: (§2)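 Coverslips coated with poly-L-lysine, fixed with glutaraldehyde, overlaid with 0.2% FITC-gelatin in PBS/2% sucrose and quenched with sodium borohydride. Cells (2×10^5/well) plated with 0, 3 or 6 μM at 37 °C for 24 h. Gelatin degradation, seen as nonfluorescent dark holes, imaged by laser confocal microscopy; F-actin counterstained with rhodamine-phalloidin.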

[14] = test system: MDA-MB-231; test: Antiinvasive activity against human MDA-MB-231 cells assessed as reduction in number of black holes at 3 uM after 24 hrs by FITC-gelatin based confocal microscopy; format: functional, cell-based
Method in brief: as §2

[15] = test system: L02; test: Antiproliferative activity against human L02 cells after 72 hrs by MTT assay; format: cell-based; details: L02, 72 h
Method in brief: (§3)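 A549, HeLa, HepG2 and normal liver L02 cells kept in DMEM with 10% FBS at 37 °C under 5% CO2. Plated at 5×10^3 cells/well for 24 h, then treated with graded concentrations for 72 h. Viability measured by MTT reduction (5 h), formazan dissolved in DMSO and read at 570 nm. Three repeats.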

[16] = test system: MDA-MB-231; test: Induction of apoptosis in human MDA-MB-231 cells assessed as early apoptotic cells at 5 uM after 72 hrs by annexin-V/propidium iodide double staining based flow cytometry (reference value: 0.02%); format: functional
[17] = test system: MDA-MB-231; test: Induction of DNA damage in human MDA-MB-231 cells assessed as increase in olive tail moment at 10 to 20 uM by comet assay; format: functional, cell-based
Method in brief: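 Neutral comet assay on cells treated with 0, 10 or 20 μM for 24 h. DNA stained with SYBR Green I and imaged by fluorescence microscopy. Olive tail moment measured on 50 randomly selected cells per slide.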

[18] = test system: MDA-MB-231; test: Induction of DNA damage in human MDA-MB-231 cells assessed as increase in gammaH2AX focal positive cells up to 20 uM after 24 hrs by SYBR Green1-staining based fluorescence microscopy; format: functional, cell-based
[19] = test system: MDA-MB-231; test: Cell cycle arrest in human MDA-MB-231 cells assessed as accumulation at G1 phase at 15 uM after 72 hrs by propidium iodide staining based flow cytometry (reference value: 49.40%); format: functional
[20] = test system: MDA-MB-231; test: Induction of DNA damage in human MDA-MB-231 cells assessed as down-regulation of AKT expression at 2 to 15 uM by Western blot analysis; format: functional, cell-based
[21] = test system: MDA-MB-231; test: Cell cycle arrest in human MDA-MB-231 cells assessed as accumulation at G1 phase at 5 uM after 24 hrs by propidium iodide staining based flow cytometry (reference value: 49.40%)
[22] = test system: A549; test: Antiproliferative activity against human A549 cells after 72 hrs by MTT assay; format: functional, cell-based; details: A549, 72 h
Method in brief: as §3

[23] = test system: MDA-MB-231; test: Induction of DNA damage in human MDA-MB-231 cells assessed as up-regulation of p53 expression at 2 to 15 uM by Western blot analysis; format: functional, cell-based
[24] = test system: MDA-MB-231; test: Antiangiogenesis activity in human MDA-MB-231 cells xenografted in fil1:EGFP transgenic zebrafish sub-intestinal vessels assessed as inhibition of cell migration at 5 uM measured every 24 hrs for 96 hrs by fluorescence microscopy; format: functional, cell-based
Method in brief: as §1

[25] = test system: MDA-MB-231; test: Cell cycle arrest in human MDA-MB-231 cells assessed as accumulation at S phase at 15 uM after 72 hrs by propidium iodide staining based flow cytometry (reference value: 42.60%); format: functional
[26] = test system: Danio rerio; test: Toxicity in […] 24 hpf fil1:EGFP transgenic zebrafish embryo assessed as inhibition of normal angiogenesis at 2 to 4 uM after 48 hrs by fluorescence microscopy; format: organism-based; details: in vivo
Method in brief: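 Non-xenografted Tg(fli1:EGFP) embryos dechorionated at 24 hpf and incubated with 0, 2 or 4 μM for 48 h, with PTK787 as positive control. Subintestinal vessel formation imaged at 72 hpf by fluorescence microscopy. n=10/group, three independent experiments.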

`Cc1coc2c3ccc4c(c3c3[nH]c(-c5ccc(O)cc5)nc3c12)CCCC4(C)C` was tested, and the Activity [1] was “Active”, the Activity [2] was “Active” and the Activity [3] was 2.73%. For the same compound, the Activity [4] was 51.5%, the Activity [5] was 0.43% and the Activity [6] was 3.87%. For the same compound, the Activity [7] was “Non-Toxic”, the Activity [8] was “Active” and the Activity [9] was “Active”. For the same compound, the Activity [10] was 11.21%, the Activity [11] was “Active” and the Activity [12] was “Dose-dependent effect”. For the same compound, the IC50 ([12]; MDA-MB-231, 72 h) was 13.2 µM, the Activity [13] was “Active” and the Activity [14] was “Active”. For the same compound, the IC50 [15] was 49.1 µM, the Activity [16] was 2.22% and the Activity [17] was “Active”. The Activity [18] was “Active”, the Activity [19] was 35.37% and the Activity [20] was “Active”. The Activity [21] was 42.38%, the IC50 [22] was 6.9 µM and the Activity [23] was “Active”. The Activity [24] was “Active”, the Activity [25] was 54.51% and the Activity [26] was “Non-Toxic”.
